Where two headings read alike, the source gives them in different places. Marks after values point to notes of the source that are not given here.
Experiments:
[1] = estimated from literature data, cited from earlier work
[2] = test system: TC32 Ewing sarcoma cells; assay: 72 h growth inhibition; assay type: cell-based
[3] = test system: EWS-FLI1 mRNA; assay: Target gene mRNA expression by qRT-PCR in TC32 cells; assay type: cell-based; conditions: 6 h incubation
In short: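 TC32 cells, 300,000/well, were DPBS-washed at ~75% confluence (48–72 h). They were exposed 6 h to test compound at 0, 30, 100, 300 nM or mithramycin at 0, 10, 30, 100 nM. After trypsin collection, RNA was isolated and reverse-transcribed. mRNA was quantified by qRT-PCR relative to GAPDH (ΔΔCt). SEM is from at least two biological replicates.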

[4] = test system: Sp1, VEGFA and BCL-2 mRNA; assay: Target gene mRNA expression by qRT-PCR in PC3 cells; assay type: cell-based; conditions: 6 h treatment
In short: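 PC3 cells, 300,000/well, were washed with DPBS at ~75% confluence (48–72 h). They were treated 6 h with test compound at 0, 100, 300, 1000 nM or mithramycin at 0, 30, 100, 300 nM. Cells were harvested by trypsin; RNA was isolated and cDNA made. qRT-PCR expression was calculated relative to GAPDH (ΔΔCt). Error bars are SEM of at least two biological replicates.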

[5] = test system: TC32 tumors; assay: TC32 cell line xenograft efficacy in nu/nu mice; assay type: in vivo; conditions: for effect on survival (and tumor volume) / median survival: q3dx8 IV, MTMox32E […] mg/kg, MTM 1 mg/kg; for median survival: vehicle 22 days
In short: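 TC32 cells in 1:1 RPMI (no FBS)/Matrigel, 1.0 × 10^6 cells per 100 μL, injected subcutaneously into the flank of female athymic nu/nu mice. Mice with tumors of at least 50 mm3 (14–28 days post implantation) were randomized. Dosing was IV bolus in 5% Kolliphor EL/2% DMSO/93% saline. Tumor volume was measured every 3 days, with euthanasia at 20 mm tumor length. Tumor volume was compared at day 16 by one-way ANOVA; survival by log-rank (Holm-Sidak).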

[6] = test system: EWS-FLI1 and Sp1 mRNA; assay: TC32 xenograft tumor tissue mRNA analysis; assay type: in vivo, mice; conditions: tumors collected 6 h after the sixth dose, n = 3/group
In short: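 Three mice per group were taken from the q3dx8 IV xenograft study. Tumors were resected 6 h after the 6th dose, rinsed in sterile PBS, snap-frozen in liquid nitrogen and stored at −80 °C. Tissue was cut semifrozen and ground under liquid nitrogen. Total RNA was extracted in RLT lysis buffer with a silica-column kit.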

[7] = molecular target: EWS-FLI1 (Homo sapiens, UniProt Q01543+Q01844); conditions: 10 μM, 6 h incubation, TC32 cells; DMSO control 48.9 °C
[8] = test system: EWS-FLI1 and NR0B1 protein; conditions: TC32 cells, 24 h, 10, 30 and 300 nM
[9] = test system: EWS-FLI1 transcriptional activity (NR0B1 promoter); assay: Luciferase reporter assay, NR0B1 promoter, in TC32 cells; assay type: cell-based; conditions: read-out: EC50, NR0B1-mediated luciferase expression; 12 h incubation
[10] = test system: TC32 Ewing sarcoma cells; conditions: 72 h; cited from earlier work
[11] = test system: PC3 prostate cells; conditions: read-out: PC3 GI50, 72 h; cited from earlier work
[12] = test system: EWS-FLI1 transcriptional activity (NR0B1 promoter); conditions: read-out: EC50 in a similar reporter cell line; cited from earlier work
[13] = test system: CMV promoter; conditions: cited from earlier work

## CO[C@@H]([C@@H]1Cc2cc3cc(O[C@H]4CC(O[C@H]5CC(O)[C@H](O)C(C)O5)[C@H](O)C(C)O4)c(C)c(O)c3c(O)c2C(=O)[C@H]1O[C@H]1CC(O[C@H]2CC(O[C@H]3CC(O)[C@H](O)C(C)O3)[C@@H](O)C(C)O2)[C@H](O)C(C)O1)[C@@H](O)C(C)=O (some centres unmarked) [EC-8042]
[1]; IP, 24 mg/kg, CL/F
  clearance (CL/F): 7197^b mL/h/kg
[1]; IP, 24 mg/kg
  dose-normalized systemic exposure (AUC/D): 202 kg·ng·h/mL/mg
  volume of distribution (Vd): 11.259 L/kg

## (E)-3-(2′-{2-[(Methyl l-Phenylalanyl-l-tryptophanate)amino]-2-oxoethoxy}imino) MTM [MTMox32E]
[2]
  TC32 GI50: 79 nM
[3]
  EWS-FLI1 mRNA levels: decreased EWS-FL1 mRNA levels in a concentration-dependent manner
[4]
  Sp1, VEGFA and BCL-2 mRNA: minimally affected Sp1, VEGFA, and BCL-2
[5]
  effect on survival (and tumor volume): significant in comparison to control (p = 0.0001) and MTM (p = 0.0385)
  median survival: 38 days
[5]; qMWFx2, 14 mg/kg
  effect on survival: statistically significant improvement in survival over vehicle control group
[6]
  EWS-FLI1 and Sp1 mRNA levels in tumor: reduced mRNA levels of both EWS-FLI1 (p = 0.002) and Sp1 (p = 0.04)
[7]
  Tagg of EWS-FLI1: 51.7 °C
[8]
  EWS-FLI1 protein levels: did not affect the protein levels of EWS-FLI1
  NR0B1 protein expression: greatly diminished the expression of NR0B1

## mithramycin A [MTM]
[9]
  EC50: 68 nM
[3]
  EWS-FLI1 mRNA levels: decreased EWS-FL1 mRNA levels in a concentration-dependent manner
[4]
  Sp1, VEGFA and BCL-2 mRNA: minimally affected Sp1, VEGFA, and BCL-2
[5]
  effect on survival (and tumor volume): not statistically different than the control group
  median survival: 31 days
[6]
  EWS-FLI1 and Sp1 mRNA levels in tumor: reduced Sp1 mRNA levels (p = 0.003), but not EWS-FLI1
[10]
  TC32 GI50: 32 nM
[11]
  GI50: 83 nM
[12]
  EC50: 5 to 100 nM
[13]
  effect on cells expressing luciferase under the control of a CMV promoter: had no effect

## CO[C@@H]([C@@H]1Cc2cc3cc(O[C@H]4C[C@@H](O[C@H]5C[C@@H](O)[C@H](O)[C@@H](C)O5)[C@H](O)[C@@H](C)O4)c(C)c(O)c3c(O)c2C(=O)[C@H]1O[C@H]1C[C@@H](O[C@H]2C[C@@H](O[C@H]3C[C@](C)(O)[C@H](O)[C@@H](C)O3)[C@@H](O)[C@@H](C)O2)[C@H](O)[C@@H](C)O1)[C@@H](O)C(C)=O [MTM SK]
[1]; IV, 18 mg/kg
  clearance (CL): 43.17 mL/min/kg
  dose-normalized systemic exposure (AUC/D): 386 kg·ng·h/mL/mg
  volume of distribution (Vd): 0.857 L/kg

From publication PMC7810150 (Journal of medicinal chemistry, 2020)
